Test results taken from article PMC2987701 (Bioorganic & medicinal chemistry letters, 2010).
“Also recorded” adds a separate entry of the source.

Columns and labels:
mammalian cell line = test: Cell viability in a mammalian cell line; format: cell-based; conditions: note [21]
GST-Bfl-1 [1] = biological target: T1, GST-Bfl-1 (Homo sapiens, UniProt Q16548); test: High-throughput fluorescence polarization; format: binding; conditions: result in words
T1 sequence (Q16548 1-175): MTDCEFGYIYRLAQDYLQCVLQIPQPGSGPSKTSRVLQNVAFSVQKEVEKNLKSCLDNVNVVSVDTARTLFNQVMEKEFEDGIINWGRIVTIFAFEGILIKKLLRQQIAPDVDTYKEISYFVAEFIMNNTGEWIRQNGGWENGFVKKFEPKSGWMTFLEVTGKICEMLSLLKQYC

[2] = test system: H69AR small cell lung tumor cell; test: Cell-based viability study, tumor cell growth; set-up: species or system human; conditions: concentration of 10 μM; note [21]
GST-Bfl-1 [3] = biological target: T1, GST-Bfl-1; test: LanthaScreen TR-FRET assay, FITC-Bid BH3 peptide / GST-tagged protein; format: binding; conditions: result in words
Procedure, shortened: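 Test compound at 10 concentrations (2-fold serial dilution, 10% DMSO), in duplicate wells. Preincubated 1 h at 4 °C with GST-Bfl-1 (7.4 nM working solution, Bis-Tris pH 7.0 buffer). Then FITC-Bid (5.6 nM) plus Tb-antibody (2.5 nM) working solution added, 4 h at room temperature in the dark. Read in time-resolved mode: excitation 340 nm, 0.1 ms delay, 1 ms integration, 5 reads averaged. Signal is the 520/490 nm ratio. Controls were buffer without protein and DMSO.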

O=C1C(Cl)=C(N2CCCCC2)C(=O)N1c1ccc(Cl)c(Cl)c1 [Compound 19]
Effect on cell viability (mammalian cell line; 15 μg/mL): decreased cell viability

CN(C)C1=C(Cl)C(=O)N(c2ccc(Cl)c(Cl)c2)C1=O [Compound 21]
Potency of Bfl-1 inhibition in words (FP / assay not specified) (GST-Bfl-1 [1]): equipotent to original hit 1; also recorded: Submicromolar | Effect on cell viability in a mammalian cell line (mammalian cell line; concentration not given): not inhibitory to cell viability

O=C1C(Cl)=C(N2CCOCC2)C(=O)N1c1ccc(Cl)c(Cl)c1 [Compound 22]
Potency of Bfl-1 inhibition in words (FP / assay not specified) (GST-Bfl-1 [1]): equipotent to original hit 1; also recorded: Submicromolar

C[C@@H]1CN(C2=C(Cl)C(=O)N(c3ccc(Cl)c(Cl)c3)C2=O)CCN1 [Compound 24]
Potency of Bfl-1 inhibition in words (FP / assay not specified) (GST-Bfl-1 [1]): equipotent to original hit 1; also recorded: Submicromolar

CN1CCN(C2=C(Cl)C(=O)N(c3ccc(Cl)c(Cl)c3)C2=O)CC1 [Compound 1]
Inhibition of human H69AR small cell lung tumor cell growth [2]: inhibition of human H69AR small cell lung tumor cell growth was observed | Potency of Bfl-1 inhibition in words (TR-FRET) (GST-Bfl-1 [3]): submicromolar potency | Potency of Bfl-1 inhibition in words (FP / assay not specified) (GST-Bfl-1 [1]): submicromolar potency

O=C1C(Cl)=C(N2CCN(C/C=C/c3ccccc3)CC2)C(=O)N1c1ccc(Cl)c(Cl)c1 [Compound 38]
Potency of Bfl-1 inhibition in words (FP / assay not specified) (GST-Bfl-1 [1]): Submicromolar

O=C1C(Cl)=C(N2CCN(CCO)CC2)C(=O)N1c1ccc(Cl)c(Cl)c1 [Compound 28]
Potency of Bfl-1 inhibition in words (FP / assay not specified) (GST-Bfl-1 [1]): Submicromolar

O=C1C(Cl)=C(N2CCN(CCOCCO)CC2)C(=O)N1c1ccc(Cl)c(Cl)c1 [Compound 29]
Potency of Bfl-1 inhibition in words (FP / assay not specified) (GST-Bfl-1 [1]): Submicromolar
